The record followed here is ChEMBL document CHEMBL1152204, “Novel potent and highly selective human A(3) adenosine receptor antagonists belonging to the 4-amido-2-arylpyrazolo[3,4-c]quinoline series: molecular docking analysis and pharmacological studies” (Bioorg Med Chem, 2009).

Assay [1] addresses T1, Adenosine receptor A3 (Homo sapiens, UniProt P0DMS8).
T1 sequence (P0DMS8 whole entry): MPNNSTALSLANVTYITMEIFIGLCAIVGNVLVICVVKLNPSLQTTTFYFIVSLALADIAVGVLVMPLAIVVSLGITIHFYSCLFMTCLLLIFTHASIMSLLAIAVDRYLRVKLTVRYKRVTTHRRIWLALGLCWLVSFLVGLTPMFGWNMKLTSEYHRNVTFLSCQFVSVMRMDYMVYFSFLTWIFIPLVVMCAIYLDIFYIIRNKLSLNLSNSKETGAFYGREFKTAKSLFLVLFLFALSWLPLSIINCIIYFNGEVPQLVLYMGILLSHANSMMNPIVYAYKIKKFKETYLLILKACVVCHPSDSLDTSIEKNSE
The experiment in a line: (§1) Displacement of [125I]AB-MECA from human adenosine A3 receptor expressed in CHO cells by scintillation counting. It is filed as cell-based. Summed up: (§2)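 hA3-CHO membranes (50 µg protein) with 0.5 nM [125I]AB-MECA in 50 mM Tris-HCl, 10 mM MgCl2, 1 mM EDTA, pH 7.4; six to eight ligand concentrations; 120 min at 4 °C. Nonspecific binding: 1 µM AB-MECA. GF/B filtration. Ki by Cheng–Prusoff, means of four assays in duplicate.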
For orientation: In a radioligand displacement assay an active substance lowers the binding of a labelled ligand.

Assay [2] addresses T2, Adenosine receptor A3 (Rattus norvegicus) (UniProt P28647).
T2 sequence (whole entry): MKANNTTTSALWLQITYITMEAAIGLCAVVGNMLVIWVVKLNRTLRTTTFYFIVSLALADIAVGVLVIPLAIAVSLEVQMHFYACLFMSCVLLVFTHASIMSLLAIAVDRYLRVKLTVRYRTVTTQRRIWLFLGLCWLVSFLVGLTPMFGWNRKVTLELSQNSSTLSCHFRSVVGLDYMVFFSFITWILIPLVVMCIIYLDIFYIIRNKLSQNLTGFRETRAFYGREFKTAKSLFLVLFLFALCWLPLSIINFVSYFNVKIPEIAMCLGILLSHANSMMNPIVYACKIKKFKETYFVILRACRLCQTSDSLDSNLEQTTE
In words: Displacement of [125I]AB-MECA from rat adenosine A3 receptor expressed in HEK293 cells at 1 uM by scintillation counting. It is filed as cell-based. The gist of the method: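 rA3-HEK293 membranes (10 µg protein) with 0.5 nM [125I]AB-MECA in Tris-HCl/MgCl2/EDTA buffer pH 7.4; 120 min at 25 °C; GF/B filtration and scintillation counting; percent inhibition at 1 µM test compound.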

For another assay, the target named is T3, Adenosine receptor A1 (Homo sapiens, UniProt P30542).
T3 sequence (P30542 whole entry): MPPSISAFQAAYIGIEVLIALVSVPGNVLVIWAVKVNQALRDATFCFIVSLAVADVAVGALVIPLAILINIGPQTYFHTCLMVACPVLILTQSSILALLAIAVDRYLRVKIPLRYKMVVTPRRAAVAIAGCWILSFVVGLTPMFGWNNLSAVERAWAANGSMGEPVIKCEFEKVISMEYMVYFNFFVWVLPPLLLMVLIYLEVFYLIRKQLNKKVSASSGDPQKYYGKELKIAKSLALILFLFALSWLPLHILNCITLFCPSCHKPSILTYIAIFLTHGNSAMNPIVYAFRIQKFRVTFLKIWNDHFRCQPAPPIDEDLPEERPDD
In words: Displacement of [3H]DPCPX from human adenosine A1 receptor expressed in CHO cells by scintillation counting. It counts as cell-based. Summed up:
(§3)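 hA1-CHO membranes (50 µg protein) with 1 nM [³H]DPCPX in 50 mM Tris-HCl pH 7.4, 120 min at 25 °C; nonspecific binding with 10 µM CHA. GF/B filtration. Ki from six to eight concentrations via Cheng–Prusoff (four duplicate assays); or % inhibition at 1 µM.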

Assay [3] has as its target T4, Adenosine receptor A2a (Homo sapiens, UniProt P29274). The experiment in a line: Displacement of [3H]ZM241385 from human adenosine A2A receptor expressed in CHO cells at 1 uM by scintillation counting. It is filed as cell-based. Summed up:
(§4)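 hA2A-CHO membranes (50 µg protein) with 1 nM [³H]ZM241385 in 50 mM Tris-HCl, 10 mM MgCl2, pH 7.4; 60 min at 4 °C; nonspecific binding with 1 µM ZM241385. GF/B filtration. Ki from six to eight concentrations via Cheng–Prusoff; or % inhibition at 1 µM.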

Assay [4] deals with T5, Adenosine receptor A2b (Homo sapiens) (UniProt P29275).
T5 sequence (whole entry): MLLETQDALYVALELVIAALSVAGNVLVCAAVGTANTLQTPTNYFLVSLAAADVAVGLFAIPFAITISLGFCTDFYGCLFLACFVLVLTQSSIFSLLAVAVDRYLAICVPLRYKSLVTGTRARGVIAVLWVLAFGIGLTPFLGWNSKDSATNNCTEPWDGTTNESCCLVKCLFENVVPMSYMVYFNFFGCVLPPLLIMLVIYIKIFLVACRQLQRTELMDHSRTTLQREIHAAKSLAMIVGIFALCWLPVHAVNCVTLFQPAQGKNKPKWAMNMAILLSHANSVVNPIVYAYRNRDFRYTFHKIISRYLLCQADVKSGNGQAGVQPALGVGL
The experiment in a line: Antagonist activity at human adenosine A2B receptor expressed in CHO cells assessed as inhibition of NECA-induced cAMP accumulation at 1 uM. It counts as functional, cell-based. Summed up:
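Whole hA2B-CHO cells (1 × 10⁶/assay) in buffered saline, pH 7.4, with 2 IU/ml adenosine deaminase and Ro 20-1724; preincubated 10 min at 37 °C. Stimulated with 200 nM NECA; compound at 1 µM. Stopped with cold 6% TCA, ether-extracted; cAMP by [³H]cAMP competition protein binding; % inhibition reported.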
Background: Changes in cAMP serve as a functional read-out for many G protein-coupled receptors.

The target of assay [5] is T1, Adenosine receptor A3. The experiment in a line: Antagonist activity at human adenosine A3 receptor expressed in CHO cells assessed as inhibition of CI-IB-MECA-mediated inhibition of cAMP accumulation by competition protein binding assay. It counts as functional, cell-based. Summed up: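 hA3-CHO cells (1 × 10⁶/assay) preincubated 10 min at 37 °C in buffered saline pH 7.4 with adenosine deaminase (2 IU/ml) and Ro 20-1724. cAMP inhibited by 100 nM Cl-IB-MECA; antagonist 1 nM–1 µM. TCA stop, ether extraction, cAMP by [³H]cAMP/adrenal binding-protein competition. IC50 as mean of four experiments.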

Assay [6] has as its target T6, Adenosine receptor A3 (Homo sapiens) (UniProt P0DMS8).
T6 sequence (whole entry): T1 sequence (P0DMS8 whole entry)
The assay is described as §1. It is filed as cell-based. Further details: concentration or dose not given beside the values. The conditions noted are these: concentration not given here. The gist of the method:
as §2

In assay [7] the target is T7, Adenosine receptor A1 (Homo sapiens) (UniProt P30542).
T7 sequence (whole entry): T3 sequence (P30542 whole entry)
In words: Displacement of [3H]DPCPX from human adenosine A1 receptor expressed in CHO cells at 1 uM by scintillation counting. It is filed as cell-based. Summed up:
as §3

Assay [8] deals with T4, Adenosine receptor A2a. The experiment in a line: Displacement of [3H]ZM241385 from human adenosine A2A receptor expressed in CHO cells by scintillation counting. It is filed as cell-based. The gist of the method: as §4

T4 sequence (P29274 whole entry): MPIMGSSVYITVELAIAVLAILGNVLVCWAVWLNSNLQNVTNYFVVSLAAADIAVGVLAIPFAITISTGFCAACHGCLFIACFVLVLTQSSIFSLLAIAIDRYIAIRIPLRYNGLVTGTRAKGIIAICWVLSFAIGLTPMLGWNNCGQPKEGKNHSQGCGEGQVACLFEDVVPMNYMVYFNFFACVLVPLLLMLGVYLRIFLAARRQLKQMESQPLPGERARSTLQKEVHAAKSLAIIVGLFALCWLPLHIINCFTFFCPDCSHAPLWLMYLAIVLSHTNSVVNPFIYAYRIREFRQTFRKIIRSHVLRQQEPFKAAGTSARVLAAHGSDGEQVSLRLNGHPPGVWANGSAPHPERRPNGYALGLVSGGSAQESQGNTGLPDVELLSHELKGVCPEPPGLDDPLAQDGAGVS

On to `Cc1ccc(C(=O)Nc2nc3ccccc3c3cn(-c4ccccc4)nc23)o1`, for which the Ki (in general, the dissociation constant of the complex between target and ligand, obtained from inhibition or displacement) on Adenosine receptor A3 [1] is 7.5 nM; at Adenosine receptor A1 it was 500 nM. For the same molecule, the results for the inhibition (in [2]; on Adenosine receptor A2a [3]; in assay [4]) were 30%, 10% and 5%, respectively. Besides, at Adenosine receptor A3 [5], the IC50 – broadly, the midpoint of a concentration-inhibition curve – is 49 nM.
`O=C(c1ccc(C(F)(F)F)cc1)N(C(=O)c1ccc(C(F)(F)F)cc1)c1nc2ccccc2c2cn(-c3ccccc3)nc12`: the inhibition – broadly, the share of the control response that was lost under treatment – in assay [6] amounted to 29%; in assay [7], 17%; at Adenosine receptor A2a [3], 1%; in assay [4] it was 1%.
At Adenosine receptor A2a [8], `Cc1cccc(-n2cc3c(n2)c(NC(=O)c2ccccc2)nc2ccccc23)c1` gave a Ki of 2860 nM.
As for `Nc1nc2ccccc2c2cn(-c3cccc(C(F)(F)F)c3)nc12`, the inhibition in assay [6] turned out to be 30%; in assay [7] it was 6%; at Adenosine receptor A2a [3], 7%; in [4] it was 4%.
For `O=c1[nH]c2ccccc2c2cn(-c3cccc(C(F)(F)F)c3)nc12`, in that order: 4%, 2%, 5% and 3%.
